According to ChEMBL document CHEMBL3526139, “Clinical pharmacokinetics, metabolism, and drug-drug interaction of carfilzomib” (Drug Metab Dispos, 2013):

Experiments:
[1] = AUC last in human patient with relapsed solid tumor at 20 mg/m'2, iv administered on days 1, 2, 8, 9, 15 and 16 of 28-day cycle over 2 to 10 mins measured on day 1 of cycle 1 by LC-MS/MS analysis; format: ADME, organism-based; set-up: route intravenous, time 0 - last; settings: plasma
Outline: (§1)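 Patients with relapsed solid tumors (n=3) received carfilzomib IV at 20 mg/m2. Plasma was sampled on Days 1 and 16 of Cycle 1 before dosing, at end of administration, and at 5, 15, 30 min and 1, 2, 4 h after. Samples underwent solid phase extraction and LC-MS/MS with d10-carfilzomib internal standard over 0.100–200 ng/mL. Parameters were derived noncompartmentally (constant IV infusion model) from actual elapsed time from infusion start.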

Plasma = assay: Drug metabolism in plasma of iv dosed human patient with relapsed and refractory hematological malignancies assessed as morpholino-hPhe-Leu-Phe-Leu-diol metabolite formation administered on days 1, 2, 8, 9, 15 and 16 of 28-day cycle over 2 to 10 mins by LC-MS/MS analysis; format: ADME, organism-based; settings: in vivo
[2] = Drug excretion in urine of iv dosed human patient with relapsed and refractory hematological malignancies assessed as morpholino-hPhe-Leu metabolite formation administered on days 1, 2, 8, 9, 15 and 16 of 28-day cycle over 2 to 10 mins by LC-MS/MS analysis; format: ADME, organism-based; settings: in vivo
Cytochrome P450 1A2 [3] = target: T1, Cytochrome P450 1A2 (Homo sapiens, UniProt P05177); assay: Inhibition of CYP1A2 in human liver microsomes using phenacetin as substrate after 5 mins by LC-MS/MS analysis; format: ADME
T1 sequence (P05177 whole entry): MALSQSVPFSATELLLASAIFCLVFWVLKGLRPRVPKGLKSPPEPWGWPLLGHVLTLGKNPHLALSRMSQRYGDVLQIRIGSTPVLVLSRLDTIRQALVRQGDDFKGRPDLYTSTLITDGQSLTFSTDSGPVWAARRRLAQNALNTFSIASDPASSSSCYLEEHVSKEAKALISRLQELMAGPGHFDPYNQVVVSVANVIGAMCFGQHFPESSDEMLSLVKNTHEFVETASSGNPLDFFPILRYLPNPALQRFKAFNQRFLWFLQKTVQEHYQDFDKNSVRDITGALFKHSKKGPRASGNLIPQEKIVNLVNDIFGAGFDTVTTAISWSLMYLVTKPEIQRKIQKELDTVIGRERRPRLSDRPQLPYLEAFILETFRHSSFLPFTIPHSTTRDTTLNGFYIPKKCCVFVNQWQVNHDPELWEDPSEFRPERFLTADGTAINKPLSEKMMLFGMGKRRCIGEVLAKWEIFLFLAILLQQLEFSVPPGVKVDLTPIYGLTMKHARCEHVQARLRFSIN
Outline: (§2)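 Pooled HLM from 16 donors were incubated at 37°C in duplicate with carfilzomib 0.01–10 µM and probe substrate at about its Km. Substrates were phenacetin, amodiaquine, diclofenac, S-mephenytoin, dextromethorphan, testosterone and midazolam. Protein was 0.1 mg/mL, or 0.05 mg/mL with midazolam. Reactions ran 5 min without preincubation, then were quenched with acetonitrile. Metabolites were measured by LC-MS/MS relative to 0.5% acetonitrile controls.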

CYP1A2 = assay: Decrease in CYP1A2 gene expression in human hepatocytes at 2.5 uM after 3 days by qPCR analysis; format: ADME, cell-based, Hepatocyte
Outline: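 Hepatocytes were treated 3 days with carfilzomib (0.1–2.5 µM) or 0.08% DMSO, renewed daily. CYP3A mRNA was measured in 3 donors and CYP1A2 mRNA in one additional donor, both by qPCR. Values are triplicate means relative to DMSO.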

CYP3A [4] = target: T2, CYP3A (Homo sapiens, UniProt P08684+P20815+P24462+Q9HB55); assay: Inhibition of CYP3A in human liver microsomes assessed as substrate metabolite formation using midazolam as substrate measured after 5 mins by LC-MS/MS analysis; format: ADME; settings: probe midazolam; outline: as §2
[5] = AUC last in human patient with relapsed solid tumor at 20 mg/m'2, iv administered on days 1, 2, 8, 9, 15 and 16 of 28-day cycle over 2 to 10 mins measured on day 16 of cycle 1 by LC-MS/MS analysis; format: ADME, organism-based; set-up: route intravenous, time 0 - last; settings: plasma; outline: as §1
[6] = AUC infinity in human patient with relapsed solid tumor at 20 mg/m'2, iv administered on days 1, 2, 8, 9, 15 and 16 of 28-day cycle over 2 to 10 mins measured on day 16 of cycle 1 by LC-MS/MS analysis; format: ADME, organism-based; set-up: time infinity, route intravenous; settings: plasma; outline: as §1
[7] = Cmax in human patient with relapsed solid tumor at 20 mg/m'2, iv administered on days 1, 2, 8, 9, 15 and 16 of 28-day cycle over 2 to 10 mins measured on day 16 of cycle 1 by LC-MS/MS analysis; format: ADME, organism-based; set-up: route intravenous; settings: in vivo; outline: as §1
[8] = Drug metabolism in pooled human hepatocytes assessed as disapperance rate at 1 uM by LC-MS/MS analysis; format: ADME, cell-based, Hepatocyte
Outline: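 Pooled human hepatocytes in suspension (~0.5 x 10^6 viable cells/mL) were incubated with 1 µM carfilzomib at 37°C under 5% CO2, with or without isoform-selective CYP chemical inhibitors. Reactions were quenched with acetonitrile at 0, 15, 30, 60 and 120 min. Carfilzomib was quantified by non-validated LC-MS/MS after protein precipitation.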

CYP3A [9] = target: T2, CYP3A; assay: Time-dependent inhibition of CYP3A in human liver microsomes assessed as testosterone 6-hydroxylation using testosterone as substrate by LC-MS/MS analysis; format: ADME; settings: probe testosterone (6-hydroxylation)
Outline: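 Pooled HLM (16 donors, mixed sex), 37°C, duplicate. IC50: carfilzomib 0.01–10 µM preincubated 30 min, then testosterone near Km (100 µM) at 0.1 mg/mL protein, 5 min, LC-MS/MS, relative to 0.5% acetonitrile control. KI/kinact: 0–8 µM preincubated 0–30 min with 2.5 mg/mL HLM plus NADPH-generating system, diluted 25-fold, testosterone 200 µM for 5 min.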

[10] = Cmax in human patient with relapsed solid tumor at 20 mg/m'2, iv administered on days 1, 2, 8, 9 15 and 16 of 28-day cycle over 2 to 10 mins measured on day 1 of cycle 1 by LC-MS/MS analysis; format: ADME, organism-based; set-up: route intravenous; settings: in vivo; outline: as §1
Cytochrome P450 3A = Cytochrome P450 3A (Homo sapiens, UniProt P08684+P20815+Q9HB55+P24462); assay: Decrease in CYP3A activity in rifampin-treated human hepatocytes assessed as 6-betahydroxytestosterone formation using testosterone as substrate at 2.5 uM after 30 mins by LC-MS/MS analysis; format: ADME, cell-based, Hepatocyte; settings: 0.5 h
Outline: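 Hepatocytes induced 3 days with 20 µM rifampicin were exposed to fresh medium containing 2.5 µM carfilzomib for 30 min and washed once. They were then incubated with testosterone 200 µM, and 6β-hydroxytestosterone was measured by LC-MS/MS.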

Cytochrome P450 1A2 [11] = target: T1, Cytochrome P450 1A2; assay: Decrease in CYP1A2 activity in human hepatocytes assessed as acetaminophenol formation using phenacetin as substrate at 2.5 uM incubated for 3 days prior to substrate challenge for 60 mins by LC-MS/MS analysis; format: ADME, cell-based, Hepatocyte; settings: 1 h
Outline: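 Hepatocytes from 3 donors were plated on collagen I and cultured 2 days, then treated 3 days with carfilzomib (0.1–2.5 µM), 0.08% DMSO, rifampicin 20 µM or β-naphthoflavone 20 µM, renewed daily. Cells were then incubated in serum-free medium in triplicate with testosterone 200 µM (CYP3A, 30 min, 6β-hydroxytestosterone) or phenacetin 100 µM (CYP1A2, 60 min, acetaminophenol). Products were measured by LC-MS/MS and expressed relative to DMSO.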

- AUC(0-t) [1]: 238 ng·h/mL
- Drug metabolism (Plasma): metabolite_detected
- Drug excretion [2]: metabolite_detected
- IC50 (Cytochrome P450 1A2 [3]): > 10 µM
- inhibition at 72 h, 2.5 µM (CYP1A2): 40%
- IC50 at 5 min (CYP3A [4]): 1.7 µM
- AUC(0-t) [5]: 301 ng·h/mL
- AUC(0-inf) [6]: 301 ng·h/mL
- Cmax [7]: 3710 ng/mL
- Drug metabolism [8]: 0.015 min⁻¹
- Ki (CYP3A [9]): 11 µM
- kinact (CYP3A [9]): 0.00167 s⁻¹
- Cmax [10]: 2760 ng/mL
- inhibition (INH) (Cytochrome P450 3A): 14%
- inhibition (INH) (Cytochrome P450 1A2 [11]): Dose-dependent effect
Structure (SMILES): CC(C)C[C@H](NC(=O)[C@H](CCc1ccccc1)NC(=O)CN1CCOCC1)C(=O)N[C@@H](Cc1ccccc1)C(=O)N[C@@H](CC(C)C)C(=O)[C@@]1(C)CO1 [CARFILZOMIB]
